Columns and labels:
[1] = system: human liver cancer cell lines SMMC-7721; assay: MTT cytotoxicity, SMMC-7721 cells, 24 h; type: cell-based; conditions: SMMC-7721, 24 h, read-out: IC50 (μM)/24 h SMMC-7721
Summary of the method: (§1)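 Cells (1 × 10^4 per well, triplicate) were pre-cultured 24 h at 37 °C, then exposed 24 h at 37 °C to test compound at 10, 25, 50, 100 and 200 μg mL−1, with drug-free and DMSO solvent controls. MTT (2 mg mL−1 stock in PBS) was added for 4 h and formazan dissolved in DMSO. A568 was read; inhibition % = (A control − A dosed)/A control × 100.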

[2] = system: human benign liver cell lines LO2; assay: MTT cytotoxicity, LO2 cells, 24 h; type: cell-based; conditions: L02, 24 h, read-out: IC50 (μM)/24 h LO2
Summary of the method: as §1

[3] = system: MHCC97H cell lines; assay: Annexin V-FITC/PI flow cytometry apoptosis assay; type: cell-based, human; conditions: 48 h
Summary of the method: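 MHCC97H cells were seeded in triplicate and pre-cultured 24 h at 37 °C. Medium was replaced with test compound at 0.01, 1 or 25 μg mL−1, alongside drug-free and DMSO solvent controls, for 48 h at 37 °C. Cells were detached with 0.25% trypsin without EDTA, stained with Annexin V-FITC/PI for 5–15 min at room temperature in the dark, and analysed by flow cytometry. Quadrants: live, early apoptotic, late apoptotic, necrotic.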

[4] = system: human benign prostate cell lines RWPE-1; assay: MTT cytotoxicity of 12a, RWPE-1 cells, 48 h; type: cell-based; conditions: RWPE-1, 48 h, read-out: IC50 (μM)/48 h RWPE-1
Summary of the method: (§2)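 Seeding was 1 × 10^4 cells per well in triplicate, with 24 h pre-culture at 37 °C. No iron supplement was used. Test compound at 0.01, 0.1, 1, 10 and 25 μg mL−1 was given for 48 h at 37 °C, with drug-free and DMSO solvent controls. MTT (2 mg mL−1 stock in PBS) was added for 4 h, centrifuged, formazan dissolved in DMSO, and absorbance read at 568 nm.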

[5] = system: human benign colon cell lines CCD18CO; assay: MTT cytotoxicity of 12a, CCD18CO cells, 48 h; type: cell-based; conditions: CCD-18Co, read-out: IC50 (μM)/48 h CCD18CO
Summary of the method: as §2

[6] = system: human benign breast cell lines MCF-10A; assay: MTT cytotoxicity of 12a, MCF-10A cells, 48 h; type: cell-based; conditions: read-out: IC50 (μM)/48 h MCF-10A
Summary of the method: as §2

[7] = system: human liver cancer cell lines SMMC-7721; assay: MTT cytotoxicity of 12a in Fe2+ environment, SMMC-7721 cells, 48 h; type: cell-based; conditions: SMMC-7721, 48 h, read-out: IC50 (μM)/48 h SMMC-7721 with Fe2+
Summary of the method: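 Cells at 1 × 10^4 per well, in triplicate, grew 12 h at 37 °C, then 12 h more in medium containing 100 μmol L−1 FeSO4. Medium was replaced with test compound (0.01, 0.1, 1, 10, 25 μg mL−1), with drug-free and DMSO solvent controls, for 48 h at 37 °C. MTT (2 mg mL−1 stock in PBS) was added for 4 h, formazan dissolved in DMSO, and A568 read.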

C[C@H]1[C@@H](O)O[C@@H]2O[C@@]3(C)CC[C@H]4[C@H](C)CC[C@@H]1[C@@]24OO3 [DHA, Dihydroartemisinin, reference compound]
IC50 [1]: > 700 µM
IC50 [2]: 220 ± 40 µM

COC1OC(=O)C(Cl)=C1N1CCN(CCCCCC[C@H]2CN([C@@H]3OC4O[C@@]5(C)CC[C@H]6[C@H](C)CC[C@@H]([C@H]3C)[C@@]46OO5)CCS2(=O)=O)CC1 (stereo partly drawn) [Hybrid 12a, 3-Chloro-4-(4-(6-((2S)-1,1-dioxido-4-((3R,5aS,6R,8aS,9R,10R,12aR)-3,6,9-trimethyldecahydro-3H-3,12-epoxy[1,2]dioxepino[4,3-i]isochromen-10-yl)thiomorpholin-2-yl)hexyl)piperazin-1-yl)-5-methoxyfuran-2(5H)-one]
percentage of apoptosis ([3]; 0.01 μg mL^−1 (lowest concentration)): 7.67%
percentage of apoptosis ([3]; 25 μg mL^−1 (highest concentration)): 59.76%
IC50 [4]: 100 ± 30 µM
IC50 [5]: 60 ± 40 µM
IC50 [1]: 30 ± 40 µM
IC50 [2]: 700 ± 20 µM
IC50 [6]: 40 ± 40 µM
IC50 [7]: 20 ± 30 µM

CC(C)[C@@H]1CC[C@@H](C)C[C@@H]1O[C@H]1OC(=O)C(Cl)=C1N1CCN(CCCCCC[C@H]2CN([C@@H]3OC4O[C@@]5(C)CC[C@H]6[C@H](C)CC[C@@H]([C@H]3C)[C@@]46OO5)CCS2(=O)=O)CC1 (stereo partly drawn) [Hybrid 12b, (5S)-3-Chloro-4-(4-(6-((2S)-1,1-dioxido-4-((3R,5aS,6R,8aS,9R,10R,12aR)-3,6,9-trimethyldecahydro-3H-3,12-epoxy[1,2]dioxepino[4,3-i]isochromen-10-yl)thiomorpholin-2-yl)hexyl)piperazin-1-yl)-5-(((1S,2S,5R)-2-isopropyl-5-methylcyclohexyl)oxy)furan-2(5H)-one]
IC50 [1]: 320 ± 30 µM
IC50 [2]: 360 ± 30 µM

C[C@H]1[C@H](N2CCS(=O)(=O)[C@@H](CCCCCCN3CCN(C4=C(Cl)C(=O)OC4O[C@H]4CC5CCC4(C)C5(C)C)CC3)C2)O[C@@H]2O[C@@]3(C)CC[C@H]4[C@H](C)CC[C@@H]1[C@@]24OO3 (stereo partly drawn) [Hybrid 12c, 3-Chloro-4-(4-(6-((S)-1,1-dioxido-4-((3R,5aS,6R,8aS,9R,10R,12R,12aR)-3,6,9-trimethyldecahydro-3H-3,12-epoxy[1,2]dioxepino[4,3-i]isochromen-10-yl)thiomorpholin-2-yl)hexyl)piperazin-1-yl)-5-(((2S)-1,7,7-trimethylbicyclo[2.2.1]heptan-2-yl)oxy)furan-2(5H)-one]
IC50 [1]: 70 ± 40 µM
IC50 [2]: 70 ± 30 µM

COC1OC(=O)C(Br)=C1N1CCN(CCCCCC[C@H]2CN([C@@H]3OC4O[C@@]5(C)CC[C@H]6[C@H](C)CC[C@@H]([C@H]3C)[C@@]46OO5)CCS2(=O)=O)CC1 (stereo partly drawn) [Hybrid 12d, 3-Bromo-4-(4-(6-((2S)-1,1-dioxido-4-((3R,5aS,6R,8aS,9R,10R,12aR)-3,6,9-trimethyldecahydro-3H-3,12-epoxy[1,2]dioxepino[4,3-i]isochromen-10-yl)thiomorpholin-2-yl)hexyl)piperazin-1-yl)-5-methoxyfuran-2(5H)-one]
IC50 [1]: 340 ± 20 µM
IC50 [2]: 370 ± 40 µM

CC(C)[C@@H]1CC[C@@H](C)C[C@@H]1O[C@H]1OC(=O)C(Br)=C1N1CCN(CCCCCC[C@H]2CN([C@@H]3OC4O[C@@]5(C)CC[C@H]6[C@H](C)CC[C@@H]([C@H]3C)[C@@]46OO5)CCS2(=O)=O)CC1 (stereo partly drawn) [Hybrid 12e, (5S)-3-Bromo-4-(4-(6-((2S)-1,1-dioxido-4-((3R,5aS,6R,8aS,9R,10R,12aR)-3,6,9-trimethyldecahydro-3H-3,12-epoxy[1,2]dioxepino[4,3-i]isochromen-10-yl)thiomorpholin-2-yl)hexyl)piperazin-1-yl)-5-(((1S,2S,5R)-2-isopropyl-5-methylcyclohexyl)oxy)furan-2(5H)-one]
IC50 [1]: 210 ± 20 µM
IC50 [2]: 330 ± 30 µM

C[C@H]1[C@H](N2CCS(=O)(=O)[C@@H](CCCCCCN3CCN(C4=C(Br)C(=O)O[C@@H]4O[C@H]4CC5CCC4(C)C5(C)C)CC3)C2)O[C@@H]2O[C@@]3(C)CC[C@H]4[C@H](C)CC[C@@H]1[C@@]24OO3 [Hybrid 12f, (5S)-3-Bromo-4-(4-(6-((S)-1,1-dioxido-4-((3R,5aS,6R,8aS,9R,10R,12R,12aR)-3,6,9-trimethyldecahydro-3H-3,12-epoxy[1,2]dioxepino[4,3-i]isochromen-10-yl)thiomorpholin-2-yl)hexyl)piperazin-1-yl)-5-(((2S)-1,7,7-trimethylbicyclo[2.2.1]heptan-2-yl)oxy)furan-2(5H)-one]
IC50 [1]: 220 ± 30 µM
IC50 [2]: 300 ± 30 µM

CC[C@]1(O)C[C@H]2CN(CCc3c([nH]c4ccccc34)[C@@](C(=O)OC)(c3cc4c(cc3OC)N(C=O)[C@H]3[C@@](O)(C(=O)OC)[C@H](OC(C)=O)[C@]5(CC)C=CCN6CC[C@]43[C@@H]65)C2)C1 [VCR, vincristine, reference compound]
IC50 [1]: 270 ± 30 µM
IC50 [2]: 300 ± 20 µM

Source: publication PMC9033422 (RSC Advances, 2021)
